Measured values reported in paper PMC8577376 (Journal of Medicinal Chemistry, 2021).

What was measured:
[1] = target: VeroE6 lysates (CatL activity) (Chlorocebus aethiops, UniProt Q9GKL8); experiment: Protease activity in VeroE6 cell lysates using Z-Phe-Arg-AMC; format: biochemical, monkey; conditions: for inhibition of Z-Phe-Arg-AMC cleaving activity in VeroE6 lysates: 20 μM; for inactivation of CatL in VeroE6 lysates: 10 μM
[2] = system: A549 lysates (CatL/CatB activity); experiment: Protease activity in A549 cell lysates using Z-Phe-Arg-AMC; format: biochemical, human; conditions: for inhibition of Z-Phe-Arg-AMC cleaving activity in A549 cell extracts: 20 μM; for inactivation of CatL in A549 lysates: 10 μM
How it was run: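 A549 cells lysed by sonication in 50 mM MES pH 6.0 with 100 μM AEBSF, 1 μM pepstatin A, 1 mM EDTA and 1 mM DTT; protein measured by BCA. Equal volume of 50 μM Z-Phe-Arg-AMC then added; activity normalised to 0.2% DMSO wells.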

[3] = system: SARS-CoV-2; format: cell-based
[4] = system: SARS-CoV-2; experiment: SARS-CoV-2-induced CPE in A549/ACE2 cells, inverted microscope; format: cell-based; conditions: 96 h
[5] = system: SARS-CoV-2; format: cell-based; conditions: MRC-5/ACE2/TMPRSS2 cells
[6] = target: SARS-CoV-2 Mpro (Severe acute respiratory syndrome coronavirus 2, UniProt P0DTD1); experiment: Single-concentration protease screen against SARS-CoV-2 Mpro; format: biochemical; conditions: 10 μM
[7] = target: Mouse CatL (mCatL) (Mus musculus, UniProt P06797); experiment: kinact/KI^app determination, mouse CatL; format: biochemical; conditions: for kinact/KI: read-out: kinact/KI^app
How it was run: (§1)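 Test compound 555.56–0.01 nM, quadruplicate wells. Product formation rates taken at 6 min intervals over 1 h, normalised to DMSO controls. kobs from inactivation curves; kinact and KIapp by nonlinear regression of kobs = kinact[I]/(KIapp+[I]); ratio then calculated.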

[8] = target: SARS-CoV-2 PLpro (Severe acute respiratory syndrome coronavirus 2, UniProt P0DTD1); experiment: Single-concentration protease screen against SARS-CoV-2 PLpro; format: biochemical; conditions: 10 μM
[9] = target: T1, human CatL (Homo sapiens, UniProt P07711); experiment: kinact/KI^app determination, recombinant human CatL; format: biochemical; conditions: for selectivity for CatL over CatB (kinact/KI^app): human CatL vs human CatB; for kinact/KI: read-out: kinact/KI^app
How it was run: as §1

[10] = target: Recombinant human furin (Homo sapiens, UniProt P09958); format: biochemical; conditions: up to 50 μM (final concentration)
[11] = system: SARS-CoV-2; format: cell-based; conditions: 24 h
[12] = target: Recombinant human TMPRSS2 (Homo sapiens, UniProt O15393); experiment: TMPRSS2 protease activity assay; format: biochemical; conditions: up to 50 μM (final concentration)
[13] = target: T1, human CatL; experiment: Single-concentration protease screen against human CatL; format: biochemical; conditions: for follow-up screen against CatL: 13 nM
[14] = target: Human CatB (Homo sapiens, UniProt P07858); experiment: kinact/KI^app determination, recombinant human CatB; format: biochemical; conditions: for kinact/KI: read-out: kinact/KI^app
How it was run: as §1

[15] = system: SARS-CoV-2; experiment: microbe, parasite or virus in culture; format: cell-based

T1 sequence (P07711 114-333): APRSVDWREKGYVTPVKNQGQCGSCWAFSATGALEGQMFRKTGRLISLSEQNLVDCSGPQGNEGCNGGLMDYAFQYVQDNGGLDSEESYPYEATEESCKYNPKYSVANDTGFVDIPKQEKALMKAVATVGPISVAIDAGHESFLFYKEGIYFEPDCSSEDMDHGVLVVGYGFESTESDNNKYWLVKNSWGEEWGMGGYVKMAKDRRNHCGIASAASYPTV
Sequence of VeroE6 lysates (CatL activity) (Q9GKL8 114-333): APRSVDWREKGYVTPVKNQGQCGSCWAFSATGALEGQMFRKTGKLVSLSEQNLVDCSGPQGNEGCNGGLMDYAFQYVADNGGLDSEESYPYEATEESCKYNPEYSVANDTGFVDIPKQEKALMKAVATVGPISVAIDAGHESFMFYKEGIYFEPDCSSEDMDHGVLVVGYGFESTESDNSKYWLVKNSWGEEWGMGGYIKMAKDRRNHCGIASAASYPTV
Sequence of Mouse CatL (mCatL) (P06797 114-334): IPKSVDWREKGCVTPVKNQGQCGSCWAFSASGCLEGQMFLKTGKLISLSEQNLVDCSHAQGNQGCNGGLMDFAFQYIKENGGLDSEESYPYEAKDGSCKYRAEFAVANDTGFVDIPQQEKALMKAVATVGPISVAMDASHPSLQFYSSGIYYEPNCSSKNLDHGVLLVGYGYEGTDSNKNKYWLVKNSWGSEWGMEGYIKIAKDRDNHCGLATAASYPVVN
Sequence of Recombinant human furin (P09958 108-794): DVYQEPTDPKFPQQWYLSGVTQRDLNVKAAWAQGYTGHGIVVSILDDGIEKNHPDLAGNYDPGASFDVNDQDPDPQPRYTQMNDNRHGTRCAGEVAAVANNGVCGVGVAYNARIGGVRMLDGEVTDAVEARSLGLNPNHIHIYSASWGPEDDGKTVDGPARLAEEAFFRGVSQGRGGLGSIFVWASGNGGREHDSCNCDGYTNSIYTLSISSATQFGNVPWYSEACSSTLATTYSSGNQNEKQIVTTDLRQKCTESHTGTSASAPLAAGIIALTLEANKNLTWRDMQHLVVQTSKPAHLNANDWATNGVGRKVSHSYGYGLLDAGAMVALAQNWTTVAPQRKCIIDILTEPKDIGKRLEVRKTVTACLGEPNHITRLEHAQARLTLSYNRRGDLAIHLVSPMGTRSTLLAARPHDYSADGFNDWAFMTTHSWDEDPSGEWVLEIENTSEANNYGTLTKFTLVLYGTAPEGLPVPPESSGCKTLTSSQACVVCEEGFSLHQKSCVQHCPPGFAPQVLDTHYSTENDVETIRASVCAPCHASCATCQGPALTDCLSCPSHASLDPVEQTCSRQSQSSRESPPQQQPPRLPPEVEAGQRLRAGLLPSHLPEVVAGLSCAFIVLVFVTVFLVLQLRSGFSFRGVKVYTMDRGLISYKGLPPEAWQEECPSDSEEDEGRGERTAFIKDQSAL
Sequence of Recombinant human TMPRSS2 (O15393 whole entry): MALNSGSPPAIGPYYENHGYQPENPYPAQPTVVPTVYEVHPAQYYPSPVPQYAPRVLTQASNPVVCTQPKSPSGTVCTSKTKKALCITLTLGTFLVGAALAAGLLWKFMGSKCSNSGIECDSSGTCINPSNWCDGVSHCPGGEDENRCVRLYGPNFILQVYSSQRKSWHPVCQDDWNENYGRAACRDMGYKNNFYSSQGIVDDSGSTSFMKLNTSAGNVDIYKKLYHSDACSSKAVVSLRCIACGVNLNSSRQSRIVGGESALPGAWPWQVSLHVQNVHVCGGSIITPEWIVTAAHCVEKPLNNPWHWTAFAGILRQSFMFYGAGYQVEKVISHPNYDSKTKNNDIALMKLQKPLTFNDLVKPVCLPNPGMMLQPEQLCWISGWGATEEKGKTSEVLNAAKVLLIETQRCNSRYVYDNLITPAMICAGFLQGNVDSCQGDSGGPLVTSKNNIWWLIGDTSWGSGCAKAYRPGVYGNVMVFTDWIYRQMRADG

Row | SMILES | lowest concentration completely preventing virus-induced CPE [4] [nM] | kinact [7] [s⁻¹] | kinact/KI [7] [M⁻¹ s⁻¹] | kinact [9] [s⁻¹] | kinact/KI [9] [M⁻¹ s⁻¹] | follow-up screen against CatL [13] | kinact [14] [s⁻¹] | kinact/KI [14] [M⁻¹ s⁻¹] | also measured
1 | CCCNC(=O)[C@H]1O[C@@H]1C(=O)N[C@H](C(=O)N1CCC[C@H]1C(=O)O)[C@@H](C)CC [CA-074, reference compound] |  |  |  |  |  |  |  |  | inhibition of Z-Phe-Arg-AMC cleaving activity in VeroE6 lysates [1]: no inhibitory activity; inhibition of Z-Phe-Arg-AMC cleaving activity in A549 cell extracts [2]: most of the activity was also sensitive
2 | CC[C@H](C)[C@@H](C(=O)O[C@@H](CC(C)C)C(=O)N[C@@H](CC(C)C)C(=O)N[C@@H](C)/C=C/C(=O)N1C(=O)C=C(OC)[C@@H]1C)N(C)C [compound 1, gallinamide A] | 625 | 0.00569 | 1.07e+06 | 0.00475 | 598000 | most potent inhibitors | 0.000627 | 5350 | inhibitory effect on infection by time of addition [3]: maximum when 1 was added prior to or at the time of entry; concentration completely neutralizing SARS-CoV-2 entry [5]: 32 nM; inhibition of Mpro [6]: no inhibition; inhibition of Z-Phe-Arg-AMC cleaving activity in VeroE6 lysates [1]: completely inhibited; inhibition of PLpro [8]: no inhibition; selectivity for CatL over CatB (kinact/KI^app) [9]: 112 fold; inhibition of furin activity [10]: did not inhibit; inhibition of Z-Phe-Arg-AMC cleaving activity in A549 cell extracts [2]: inhibited; antiviral activity in HEK293-ACE2-TMPRSS2 cells [11]: substantially reduced; inhibition of TMPRSS2 activity [12]: did not inhibit; CatL activity after incubation with compound ([13]; 10 μM): completely inhibited
3 | CC[C@H](C)[C@@H](C(=O)O[C@@H](CC(C)C)C(=O)N[C@@H](CC(C)C)C(=O)N[C@@H](C)/C=C/C(=O)N1C(=O)C=C(OC)[C@@H]1CC(C)C)N(C)C [compound 3] |  |  |  |  |  | most potent inhibitors |  |  | 
4 | COC1=CC(=O)N(C(=O)/C=C/[C@H](C)NC(=O)[C@H](CC(C)C)NC(=O)[C@H](CC2CCCCC2)NC(=O)C2CCN(C)CC2)[C@H]1Cc1c[nH]c2ccccc12 [compound 17] |  | 0.00856 | 292000 | 0.00347 | 193000 | most potent inhibitors | 0.0209 | 24300 | inactivation of CatL in VeroE6 lysates [1]: complete inactivation; selectivity for CatL over CatB (kinact/KI^app) [9]: 8 fold; inactivation of CatL in A549 lysates [2]: complete inactivation; EC50 ([15]; Severe acute respiratory syndrome coronavirus 2, Vero C1008, 72 h, read-out: EC50 SARS-CoV-2, VeroE6 cells, 72 h, mean ± SD of 3–4 independent biological replicates): > 5 µM
5 | COC1=CC(=O)N(C(=O)/C=C/[C@H](C)NC(=O)[C@H](CCc2ccccc2)NC(=O)[C@H](CC2CCCCC2)NC(=O)[C@H](C(C)C)N(C)C)[C@H]1Cc1c[nH]c2ccccc12 [compound 19] | 310 | 0.00224 | 136000 | 0.00587 | 189000 | most potent inhibitors | 0.00335 | 9650 | concentration completely neutralizing SARS-CoV-2 entry [5]: 32 nM
6 | COC1=CC(=O)N(C(=O)/C=C/[C@H](C)NC(=O)[C@H](CC(C)C)NC(=O)[C@H](CC(C)C)NC(=O)C2CCN(C)CC2)[C@H]1Cc1c[nH]c2ccccc12 [compound 20] |  | 0.00319 | 806000 | 0.00834 | 290000 | most potent inhibitors | 0.017 | 19900 | inactivation of CatL in VeroE6 lysates [1]: complete inactivation; inactivation of CatL in A549 lysates [2]: complete inactivation
7 | COC1=CC(=O)N(C(=O)/C=C/[C@H](CCc2ccccc2)NC(=O)[C@H](CC(C)C)NC(=O)[C@H](CC(C)C)NC(=O)[C@H](C(C)C)N(C)C)[C@H]1Cc1c[nH]c2ccccc12 [compound 23] | 310 | 0.0096 | 2.31e+06 | 0.00985 | 835000 | most potent inhibitors | 0.00189 | 7940 | fold more potent than parent natural product 1, based on kinact/KI^app ([9]; human CatL): 1.4 fold
8 | CS(=O)(=O)O.CS(=O)(=O)O.N=C(N)Nc1ccc(C(=O)Oc2ccc3cc(C(=N)N)ccc3c2)cc1 [nafamostat mesylate, reference compound] |  |  |  |  |  |  |  |  | concentration of neutralization of infection [5]: 4 µM; antiviral activity in HEK293-ACE2-TMPRSS2 cells [11]: potent antiviral activity; antiviral activity on VeroE6 cells [15]: not effective; antiviral activity on VeroE6 cells ([15]; listed as Nafamostat mesylate): did not exhibit notable antiviral activity
